Results on one compound are retold here after ChEMBL document CHEMBL1671809, “Discovery of phosphoric acid mono-{2-[(E/Z)-4-(3,3-dimethyl-butyrylamino)-3,5-difluoro-benzoylimino]-thiazol-3-ylmethyl} ester (Lu AA47070): a phosphonooxymethylene prodrug of a potent and selective hA(2A) receptor antagonist” (J Med Chem, 2011).

For one series, the target named is Cytochrome P450 3A4 (Homo sapiens, UniProt P08684). Description: Inhibition of recombinant CYP3A4 after 30 mins. Format: ADME. The essentials: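 Recombinant CYP supersomes incubated in phosphate buffer with eight compound concentrations (40-0.02 μM) and fluorogenic substrates. CYP3A4: resorufin benzyl ether 100 μM, 30 min. Fluorescent metabolite read; IC50 relative to uninhibited controls.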
Chain of Cytochrome P450 3A4 (P08684 whole entry): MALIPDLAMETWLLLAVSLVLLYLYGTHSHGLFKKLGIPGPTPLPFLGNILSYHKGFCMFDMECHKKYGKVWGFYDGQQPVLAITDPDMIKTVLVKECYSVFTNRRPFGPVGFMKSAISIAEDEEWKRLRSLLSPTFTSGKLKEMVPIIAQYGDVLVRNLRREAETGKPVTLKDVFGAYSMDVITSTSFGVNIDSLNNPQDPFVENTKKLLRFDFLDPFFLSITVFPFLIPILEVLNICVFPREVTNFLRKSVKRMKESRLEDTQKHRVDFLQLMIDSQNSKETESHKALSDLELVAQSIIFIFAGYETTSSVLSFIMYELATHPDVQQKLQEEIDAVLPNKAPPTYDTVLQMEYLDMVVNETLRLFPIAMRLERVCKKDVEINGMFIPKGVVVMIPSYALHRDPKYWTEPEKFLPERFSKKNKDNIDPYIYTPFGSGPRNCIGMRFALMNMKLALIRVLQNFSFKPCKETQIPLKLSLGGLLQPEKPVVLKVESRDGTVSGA

Series [1] in a line: Protein binding in rat serum at 1 uM after 60 mins by LC/MS-MS. Format: ADME, cell-free. The conditions noted are these: read-out: PPB (converted).
For the next series, the species on record is Homo sapiens. Description: Selectivity ratio of Ki for human adenosine A1 receptor to Ki for human adenosine A2A receptor.
Series [2] is described as follows: Volume of distribution at steady state in Sprague-Dawley rat at 0.5 mg/kg, iv and 1 mg/kg, po. The following applies: in vivo, read-out: Vdss. Format: ADME, organism-based. The procedure, abridged:
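Awake Sprague-Dawley rats carrying a carotid catheter were dosed with 0.5 mg/kg iv or 1 mg/kg po in aqueous 25% cremophore, n = 3 per route. Ten 100 μL blood samples were collected automatically over 20 h. Plasma was assayed by HTLC-MS/MS. Parameters came from a two-compartment model with first-order absorption (po) and elimination.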

Series [3] can be described thus: Aqueous solubility of the compound at pH 7.4. The series is classed as physicochemical. The conditions noted are these: buffer. The essentials:
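About 5 mg solid was shaken overnight in 1 mL of 25 mM phosphate buffer, pH 7.4, after 3 min sonication; more solid was added if it all dissolved. The suspension was filtered through 0.22 μm PVDF and the solution measured by HPLC against a standard curve.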

The nature of series [4]: Protein binding in dog serum at 1 uM after 60 mins by LC/MS-MS. Format: ADME, cell-free, Canis lupus familiaris. The following applies: read-out: PPB (converted).
Series [5] in a line: Apparent permeability from apical to basolateral side in human Caco2 cells at 1 uM after 21 to 28 days. The series is classed as ADME, cell-based. The conditions noted are these: caco-2. The procedure, abridged:
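Caco-2 cells grown 21-28 days on permeable filters. A 2 mM DMSO stock was diluted into Hanks-HEPES pH 7.4. Dosing solution went into the apical (A-B) or basolateral (B-A) chamber, and the opposite chamber was sampled over 240 min with buffer replacement. Efflux ratio = Papp,B-A/Papp,A-B. Mean ± SD, n = 3.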

A further series relates to Mus musculus. Put plainly: Displacement of [3H]SCH58261 from po dosed NMRI mouse striatum by liquid scintillation counting. Format: functional.
A short description of series [6]: Protein binding in human serum at 1 uM after 60 mins by LC/MS-MS. The series is classed as ADME, cell-free. The following applies: read-out: PPB (converted).
For the next series, the target named is T1, Adenosine receptor A2b (Homo sapiens, UniProt P29275).
T1 sequence (P29275 whole entry): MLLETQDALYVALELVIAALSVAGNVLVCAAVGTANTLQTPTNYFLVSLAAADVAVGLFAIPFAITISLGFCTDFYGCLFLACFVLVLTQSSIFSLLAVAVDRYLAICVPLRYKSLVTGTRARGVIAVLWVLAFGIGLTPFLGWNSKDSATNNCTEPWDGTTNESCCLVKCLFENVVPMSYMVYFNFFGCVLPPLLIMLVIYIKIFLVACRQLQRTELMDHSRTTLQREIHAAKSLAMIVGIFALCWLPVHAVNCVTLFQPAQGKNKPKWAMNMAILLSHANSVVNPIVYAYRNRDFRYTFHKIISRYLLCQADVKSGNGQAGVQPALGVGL
Put plainly: Displacement of [3H]-MRS1754 from human recombinant adenosine A2B receptor expressed in HEK293 cells after 120 mins. In general terms: Loss of bound radioactivity is the signal in a displacement assay; it reports binding, not function.

Series [7] can be described thus: Ratio of drug level whole brain to plasma in abcb1a-deficient mouse at 1 mg/kg, po after 50 mins.
The test system of a further series is Hepatocyte. Description: Intrinsic clearance in human hepatocytes at 0.2 uM after 60 mins. The series is classed as ADME, cell-based, Liver. The following applies: 1 h. The procedure, abridged: (§1)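 Pooled cryopreserved hepatocytes: human (three donors), male Sprague-Dawley rat (two donors), male beagle dog (two donors). Cells at 10^6/mL in DMEM with 5 mM HEPES, 37 C, 15 min preincubation; compound at 0.2 μM. Samples at 0-60 min, depletion by LC-MS/MS. t1/2 scaled to CLint with 120 (human, rat) or 240 (dog) million cells/g liver. n = 1.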

A short description of series [8]: Intrinsic clearance in dog hepatocytes at 0.2 uM after 60 mins. The series is classed as ADME, cell-based, Canis lupus familiaris, Liver, Hepatocyte. The conditions noted are these: 1 h. The essentials:
as §1

In general, IC50 refers to the concentration at which inhibition is half-maximal. As a reminder, the solubility is the concentration that dissolves in the medium under given conditions. A higher solubility goes with a readily soluble substance. As usually defined, the Papp A→B is the apparent permeability from the apical to the basolateral side of a cell layer. By ED50 is commonly meant the dose that gives a 50% effect, or the effect in half of the subjects. Higher therefore signals weaker potency. By Ki is commonly meant the dissociation constant of the complex between target and ligand, obtained from inhibition or displacement. For orientation: Kp means tissue or fluid exposure divided by exposure in the circulation.

In brackets after ≈: the same amount, converted by molar mass.

In the case of `CC(C)(C)CC(=O)Nc1c(F)cc(C(=O)Nc2nccs2)cc1F`, the IC50 on Cytochrome P450 3A4 is > 40 µM. The fraction unbound at 1 h, 1 µM in series [1] was 0.03; in series [4], 0.13; in series [6], 0.15. Further, the Ratio Ki in the series filed under Homo sapiens amounted to 69. For the same compound, the Vd in series [2] came out at 1 L/kg. Further, the solubility in series [3] turned out to be 1 µg/mL (≈ 2.83 µM). Besides, the Papp A→B at 1 µM in [5] is 88 ×10⁻⁶ cm/s. Further, the Activity result in the series on Mus musculus is “Dose-dependent effect”. The compound also registered an ED50 in the series with Mus musculus of 1.1 mg/kg. For the same compound, the Ki at Adenosine receptor A2b came out at 0.26 µM. Also, the Kp at 50 min in series [7] turned out to be 0.8. In addition, the CL with Hepatocyte was 600 mL/min; in [8], 346 mL/min.
